Measured values published in paper PMC3582785 (Arthritis and rheumatism, 2013).

Test system: SE-expressing peptides and tetrameric proteins
Assay: SPR binding of CRT variants
Settings: citrullinated CRT compared to non-citrullinated CRT
In short: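 Native, PAD-citrullinated or Arg→Ala mouse CRT was immobilised at 3000 RU. Analytes were 15mer SE-positive or SE-negative control peptides at 330 μM, and HLA-DR tetramers (SE-positive or SE-negative) at 250 nM.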

B1: Cit-CRT: recombinant mouse CRT citrullinated in vitro with PAD from rabbit skeleton muscle (protein, UniProt P14211 18-416, looked up)
Calreticulin: DPAIYFKEQFLDGDAWTNRWVESKHKSDFGKFVLSSGKFYGDLEKDKGLQTSQDARFYALSAKFEPFSNKGQTLVVQFTVKHEQNIDCGGGYVKLFPSGLDQKDMHGDSEYNIMFGPDICGPGTKKVHVIFNYKGKNVLINKDIRCKDDEFTHLYTLIVRPDNTYEVKIDNSQVESGSLEDDWDFLPPKKIKDPDAAKPEDWDERAKIDDPTDSKPEDWDKPEHIPDPDAKKPEDWDEEMDGEWEPPVIQNPEYKGEWKPRQIDNPDYKGTWIHPEIDNPEYSPDANIYAYDSFAVLGLDLWQVKSGTIFDNFLITNDEAYAEEFGNETWGVTKAAEKQMKDKQDEEQRLKEEEEDKKRKEEEEAEDKEDDDDRDEDEDEEDEKEEDEEESPGQAKDEL
modifications: citrullinated
- interaction with the SE ligand (in words): higher affinity for the SE ligand
